# Experimental data from different studies.
# Lines come from different studies, so protocols differ.
# BCHE: Cholinesterase (BCHE, Homo sapiens, UniProt P06276)
Structure (SMILES),target,assay,setting,endpoint,value
COc1ncccc1-c1cnn2ccc(N3CCN(C(=O)OC(C)C)CC3)nc12,"Dual specificity mitogen-activated protein kinase kinase 5 (MAP2K5, Homo sapiens, UniProt Q13163)","binding, competition with immobilised ligand",1 µM,remaining binding,65%
CCN(CC)CCCC[C@H](NC(=O)[C@H](CC(C)C)NC(=O)[C@H](C)NC(=O)[C@H](Cc1ccccc1)NC(=O)c1ccc(C(C)(C)C)cc1)C(=O)N[C@@H](CO)C(=O)OC,"Chromatin remodeling regulator CECR2 (CECR2, Homo sapiens, UniProt Q9BXF3)","thermal stability, DSF",25 µM,ΔTm,0.58 °C
C=CCn1c2cc(OC(=O)CCCCN3CCN(Cc4ccccc4)CC3)ccc2c2ccnc(C)c21,BCHE,"enzyme activity, inhibitor, Ellman",1 µM,inhibition,38.5%
Nc1ncc(-c2nc(N3CCOCC3)nc(N3CCOCC3)n2)c(C(F)F)n1,"Peripheral plasma membrane protein CASK (CASK, Homo sapiens, UniProt O14936)","binding, competition with immobilised ligand",10 µM,remaining binding,77%
Cc1nn(C)cc1-c1nc2c(N3CCN(Cc4ccc(Cl)cc4)CC3)c(Cl)cnc2[nH]1,"Interferon-induced, double-stranded RNA-activated protein kinase (EIF2AK2, Homo sapiens, UniProt P19525)","binding, competition with immobilised ligand",1 µM,remaining binding,95%
C#Cc1n[nH]c2c(-c3cn(C(C)c4ccccn4)c(=O)[nH]c3=O)cc(F)cc12 (centres unmarked),"Fibroblast growth factor receptor 1 (FGFR1, Homo sapiens, UniProt P11362, V561M)","enzyme activity, inhibitor",1 µM,inhibition,11.4%
C=CCn1c2cc(OC(=O)CCN3CCN(Cc4ccccc4)CC3)ccc2c2ccnc(C)c21,BCHE,"enzyme activity, inhibitor, Ellman",1 µM,inhibition,29.9%
NC(=O)c1cccc(-c2cccc(OC(=O)NC3CCCCC3)c2)c1,"Cocaine esterase (CES2, Homo sapiens, UniProt O00748)","enzyme activity, inhibitor",pH 7.4,kinact/KI,3900 M⁻¹ s⁻¹
